The results in this text go back to ChEMBL document CHEMBL4431326, “Tumor Targeting with Novel 6-Substituted Pyrrolo [2,3-d] Pyrimidine Antifolates with Heteroatom Bridge Substitutions via Cellular Uptake by Folate Receptor α and the Proton-Coupled Folate Transporter and Inhibition of de Novo Purine Nucleotide Biosynthesis” (J Med Chem, 2016).

The target of data set [1] is T1, Trifunctional purine biosynthetic protein adenosine-3 (Homo sapiens, UniProt P22102).
T1 sequence (P22102 whole entry): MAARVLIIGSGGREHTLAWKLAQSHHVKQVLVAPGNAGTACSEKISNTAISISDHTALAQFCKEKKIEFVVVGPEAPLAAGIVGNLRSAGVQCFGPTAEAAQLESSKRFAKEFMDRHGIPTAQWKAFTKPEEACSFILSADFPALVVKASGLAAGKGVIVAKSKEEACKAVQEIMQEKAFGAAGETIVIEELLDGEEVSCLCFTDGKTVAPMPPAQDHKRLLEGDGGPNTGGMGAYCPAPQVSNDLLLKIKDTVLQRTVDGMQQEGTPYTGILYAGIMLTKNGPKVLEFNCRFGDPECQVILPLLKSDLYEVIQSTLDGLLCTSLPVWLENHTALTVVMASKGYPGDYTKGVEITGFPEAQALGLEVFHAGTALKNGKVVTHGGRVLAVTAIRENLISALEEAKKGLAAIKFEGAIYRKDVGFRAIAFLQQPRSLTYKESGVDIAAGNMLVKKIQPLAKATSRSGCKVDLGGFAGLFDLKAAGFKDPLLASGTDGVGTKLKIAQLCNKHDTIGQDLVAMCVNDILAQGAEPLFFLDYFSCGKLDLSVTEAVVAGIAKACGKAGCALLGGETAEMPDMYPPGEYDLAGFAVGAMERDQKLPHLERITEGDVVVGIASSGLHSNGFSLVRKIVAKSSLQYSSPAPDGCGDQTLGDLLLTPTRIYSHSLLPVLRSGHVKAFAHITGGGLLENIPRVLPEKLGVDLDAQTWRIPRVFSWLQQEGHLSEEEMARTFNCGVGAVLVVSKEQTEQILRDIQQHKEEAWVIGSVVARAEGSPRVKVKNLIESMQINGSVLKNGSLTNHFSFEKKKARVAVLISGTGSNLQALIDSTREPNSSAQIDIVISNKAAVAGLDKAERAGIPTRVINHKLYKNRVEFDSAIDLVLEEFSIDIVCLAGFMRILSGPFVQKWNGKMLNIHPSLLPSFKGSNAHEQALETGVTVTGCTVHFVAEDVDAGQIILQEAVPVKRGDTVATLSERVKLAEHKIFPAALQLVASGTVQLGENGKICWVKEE
Put plainly: Inhibition of recombinant N-terminal 6His-tagged human GARFTase assessed as formation of 5,8-dideazafolate from 10-formyl-5,8-dideazafolic acid measured at every 15 seconds over 20 min by spectrophotometric analysis.

For data set [2], the target named is T2, Proton-coupled folate transporter (Homo sapiens, UniProt Q96NT5).
T2 sequence (Q96NT5 whole entry): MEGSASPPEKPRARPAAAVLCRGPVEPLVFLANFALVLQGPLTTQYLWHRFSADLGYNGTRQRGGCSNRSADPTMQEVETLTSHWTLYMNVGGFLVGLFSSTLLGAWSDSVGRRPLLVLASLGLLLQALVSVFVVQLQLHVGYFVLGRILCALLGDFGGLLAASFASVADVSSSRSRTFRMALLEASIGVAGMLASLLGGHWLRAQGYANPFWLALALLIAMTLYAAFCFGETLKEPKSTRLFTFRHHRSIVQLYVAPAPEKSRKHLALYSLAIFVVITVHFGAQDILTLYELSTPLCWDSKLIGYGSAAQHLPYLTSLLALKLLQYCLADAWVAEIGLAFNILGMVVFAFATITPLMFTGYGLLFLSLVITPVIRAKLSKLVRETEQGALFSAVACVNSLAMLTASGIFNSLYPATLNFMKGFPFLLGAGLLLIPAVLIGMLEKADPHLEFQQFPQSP
Kind of data set: Inhibition of [3H]MTX uptake at human PCFT expressed in Chinese hamster R2/PCFT4 cells at pH 5.5 measured after 5 mins by Dixon plot analysis. Type of data set: cell-based.

Data set [3] can be described thus: Toxicity in folate-deficient diet fed SCID mouse xenografted with human IGROV1 cells assessed as body weight loss at 96 and 150 mg/kg, iv administered […] post 2 days of tumor implantation measured during compound treatment. The format is organism-based. The settings on record: in vivo, 48 h. Put shortly: (§1)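 Female NCR SCID mice (11 weeks old, ~20 g) are fed a folate-deficient diet from 14 days before implant. IGROV1 fragments (30–60 mg) are trocar-implanted subcutaneously in both flanks, and mice are randomised at 5/group. Tail-vein dosing starts on day 2: 28 mg/kg/inj Q3dx5, or 96 or 150 mg/kg/inj Q3dx4. Vehicle is 5% ethanol, 1% Tween-80, 0.5% NaHCO3 in water at pH 6.5. Caliper tumor mass is (a×b²)/2, T/C is taken when controls reach 700–1200 mg, and weights are recorded daily.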
On the technique in general: A xenograft is tissue or cells of one species grown in another, often human tumour cells in immunodeficient mice.

Data set [4] deals with IGROV-1. Kind of data set: Antiproliferative activity against human IGROV1 cells expressing human FR-alpha/PCFT assessed as reduction in cell viability measured after 96 hrs by Cell-Titer Blue fluorescence analysis. Type of data set: functional, cell-based. The settings on record: IGROV-1, 96 h.
Data set [5] is described as follows: Toxicity in folate-deficient diet fed SCID mouse xenografted with human IGROV1 cells assessed as body weight loss at 28 mg/kg, iv administered […] post 2 days of tumor implantation measured after 48 hrs of last dosage. The settings on record: in vivo. Type of data set: organism-based. Put shortly:
as §1

Data set [6] in a line: Toxicity in folate-deficient diet fed SCID mouse xenografted with human IGROV1 cells assessed as body weight loss at 96 and 150 mg/kg, iv administered […] post 2 days of tumor implantation measured after 48 hrs of last dosage. Type of data set: organism-based. The settings on record: in vivo. Put shortly: as §1
Data set [7] concerns the target T3, Proton-coupled folate transporter (Homo sapiens) (UniProt Q96NT5).
T3 sequence (whole entry): T2 sequence (Q96NT5 whole entry)
Kind of data set: Inhibition of [3H]MTX uptake at human PCFT expressed in Chinese hamster R2/PCFT4 cells at 10 uM and pH 6.8 measured after 5 mins. The format is cell-based.

In data set [8] the test system is IGROV-1. Kind of data set: Antitumor activity against human IGROV1 cells xenografted into folate-deficient diet fed SCID mouse assessed as tumor growth at 150 mg/kg, iv administered […] post 2 days of tumor implantation measured on day 20 relative to control. Type of data set: functional. Put shortly:
as §1

Data set [9] can be described thus: Cytotoxicity in PCFT-null Chinese hamster R2 cells assessed as reduction in cell viability measured after 96 hrs by Cell-Titer Blue fluorescence analysis. Type of data set: cell-based. The settings on record: Cricetulus griseus, R2, 96 h.
The test system of data set [10] is IGROV-1. Put plainly: Antitumor activity against human IGROV1 cells xenografted into standard diet fed SCID mouse assessed as tumor growth at 150 mg/kg, iv administered […] post 2 days of tumor implantation measured on day 20 relative to control. Type of data set: functional. The essentials:
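Female NCR SCID mice, 11 weeks, ~20 g, on folate-deficient or standard diet from 14 days pre-implant; bilateral s.c. IGROV1 fragments (30–60 mg); 5 mice/group; tail-vein dosing from day 2 (Q3d schedules) in 5% ethanol, 1% Tween-80, 0.5% NaHCO3, water, pH 6.5; caliper mass (a×b²)/2; T/C and T−C delay.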

The test system of the next data set is KB. Kind of data set: Antiproliferative activity against human KB cells expressing human RFC/FR-alpha/PCFT assessed as reduction in cell viability measured after 96 hrs by Cell-Titer Blue fluorescence analysis. Type of data set: functional, cell-based.

For orientation: Ki means the dissociation constant of the complex between target and ligand, obtained from inhibition or displacement. As a reminder, the IC50 is the point on the concentration scale where inhibition reaches its midpoint. Broadly, the inhibition is the percentage by which the read-out fell short of the control. Lower therefore signals little suppression. The T/C is the result in the treated group divided by that in the control group, in per cent. As for `Nc1nc2[nH]c(CCNc3ccc(C(=O)N[C@@H](CCC(=O)O)C(=O)O)cc3)cc2c(=O)[nH]1`, the Ki was determined as 59 nM in data set [1] and 850 nM in [2]. For the same compound, the Activity in data set [3] was 17 to 17.3%; in [5], “Non-Toxic”; in data set [6], “Non-Toxic”. The IC50 is 2.7 nM in the data set on IGROV-1 [4], > 1000 nM in [9] and 0.32 nM in the data set with KB. For the same compound, the inhibition in data set [7] lay in the range of 40 to 60%. The T/C in the data set on IGROV-1 [8] is recorded as 12%; in the data set with IGROV-1 [10], 94%.
